# Calls of active or inactive are those of the source. The calls are words filed in the database; no cut-off is given here.
# Legend:
# SOS1-KRAS = SOS1-KRAS (Homo sapiens, UniProt Q07889); experiment: Inhibition of N-terminal GST-tagged recombinant human KRAS G12C mutant (1 to 169 residues) expressed in Escherichia coli/N-terminal His10-tagged wild-type recombinant human SOS1 catalytic domain (564 to 1049 residues) expressed in Escherichia coli protein-protein interaction preincubated for 2 mins with KRAS followed by SOS1 addition measured after 60 mins in presence of anti-6His-XL665 by HTRF analysis
# Homo sapiens [1] = organism: Homo sapiens; experiment: Stabilization of N-terminal His10-tagged recombinant human KRAS G12C/C118S mutant (1 to 169 residues) expressed in Escherichia coli/Series S C1 sensor chip-immobilized biotinylated N-terminal His10-tagged wild-type recombinant human SOS1 catalytic domain (564 to 1049 residues) expressed in Escherichia coli at 100 to 500 uM measured for 360 secs by SPR analysis; details: dose 100-500 µM, time 360.0 sec
# Summary of the method: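 SOS1cat is immobilized on the chip, and 250 nM KRASG12C_C118S is flowed over with or without test compound. Compound alone at 100, 250 and 500 µM is also injected to gauge unspecific binding to SOS1cat. Buffer injection serves as the blank.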
# Homo sapiens [2] = organism: Homo sapiens; experiment: Stabilization of N-terminal His10-tagged 15N-labeled recombinant human KRAS G12C/C118S mutant (1 to 169 residues) expressed in Escherichia coli/N-terminal His10-tagged wild-type recombinant human SOS1 catalytic domain (564 to 1049 residues) expressed in Escherichia coli at 1 mM incubated for 30 mins by 2D-NMR analysis
# Homo sapiens [3] = organism: Homo sapiens; experiment: Stabilization of N-terminal His10-tagged recombinant human KRAS G12C/C118S mutant (1 to 169 residues) expressed in Escherichia coli/N-terminal His10-tagged wild-type recombinant human SOS1 catalytic domain (564 to 1049 residues) expressed in Escherichia coli by HTRF analysis
# Summary of the method: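 HTRF equilibrium-binding read-out of KRASG12C_C118S with SOS1cat, detected by fluorescently labelled antibodies including a terbium donor. Signal normalized with DMSO control as 100% and no-SOS1cat wells as 0%. Data are mean ± SD, n = 4.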
# [4] = biological target: Epidermal growth factor receptor (Homo sapiens, UniProt P00533); experiment: Inhibition of human EGFR using biotin-aminohexyl-AEEEEYFELVAKKK as substrate preincubated for 15 mins followed by substrate/ATP addition measured after 20 mins by FRET assay
# [5] = biological target: T1, Son of sevenless homolog 1 (Homo sapiens) (UniProt Q07889); experiment: Stabilization of N-terminal His10-tagged wild-type recombinant human SOS1 catalytic domain (564 to 1049 residues) expressed in Escherichia coli assessed as change in melting temperature at 100 uM with heating from 25 to 85 degreeC by thermal shift assay
# T1 sequence (whole entry): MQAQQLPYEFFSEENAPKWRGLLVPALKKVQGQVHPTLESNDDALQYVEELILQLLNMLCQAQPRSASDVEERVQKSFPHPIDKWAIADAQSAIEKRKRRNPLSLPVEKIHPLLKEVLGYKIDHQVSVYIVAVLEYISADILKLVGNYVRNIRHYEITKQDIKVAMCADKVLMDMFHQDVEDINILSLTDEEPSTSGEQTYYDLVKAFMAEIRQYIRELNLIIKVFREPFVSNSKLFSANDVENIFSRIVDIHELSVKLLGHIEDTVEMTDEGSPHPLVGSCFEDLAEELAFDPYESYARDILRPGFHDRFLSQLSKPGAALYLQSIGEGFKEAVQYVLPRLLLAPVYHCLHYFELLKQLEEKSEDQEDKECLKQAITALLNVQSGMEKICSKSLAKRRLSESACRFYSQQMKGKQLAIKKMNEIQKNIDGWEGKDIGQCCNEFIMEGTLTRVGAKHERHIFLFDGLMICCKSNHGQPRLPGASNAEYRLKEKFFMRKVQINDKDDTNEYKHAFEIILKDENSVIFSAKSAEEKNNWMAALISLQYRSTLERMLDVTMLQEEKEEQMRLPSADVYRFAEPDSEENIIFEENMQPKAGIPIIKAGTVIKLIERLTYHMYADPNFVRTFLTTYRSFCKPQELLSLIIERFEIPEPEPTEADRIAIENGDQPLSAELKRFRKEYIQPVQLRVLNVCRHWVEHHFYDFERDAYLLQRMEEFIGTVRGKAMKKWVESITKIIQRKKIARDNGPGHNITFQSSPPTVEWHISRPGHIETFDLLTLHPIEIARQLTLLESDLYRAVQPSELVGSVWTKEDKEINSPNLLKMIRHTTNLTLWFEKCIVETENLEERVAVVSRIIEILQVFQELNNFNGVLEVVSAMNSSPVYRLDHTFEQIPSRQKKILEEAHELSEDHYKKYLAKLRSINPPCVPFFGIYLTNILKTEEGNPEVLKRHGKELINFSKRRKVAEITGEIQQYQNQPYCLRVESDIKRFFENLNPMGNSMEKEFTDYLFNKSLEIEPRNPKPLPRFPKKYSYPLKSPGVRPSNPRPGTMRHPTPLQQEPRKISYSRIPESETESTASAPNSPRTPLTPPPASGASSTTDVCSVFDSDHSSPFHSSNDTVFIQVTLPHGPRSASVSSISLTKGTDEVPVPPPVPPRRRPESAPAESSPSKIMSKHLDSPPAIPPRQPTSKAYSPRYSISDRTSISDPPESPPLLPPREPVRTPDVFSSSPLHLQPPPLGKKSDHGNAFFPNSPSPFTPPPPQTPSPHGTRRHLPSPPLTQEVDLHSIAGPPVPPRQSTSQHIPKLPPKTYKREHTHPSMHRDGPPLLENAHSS
# K562 = experiment: Antiproliferative activity against human K562 cells assessed as inhibition of cell viability incubated for 72 hrs by Cell Titer Glo assay; format: functional, cell-based; details: K562, 72 h
# Summary of the method: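 K-562 cells (wild-type KRAS, sourced from ATCC) were tested for antiproliferative response.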
# MOLM-13 = experiment: Antiproliferative activity against human MOLM-13 cells assessed as inhibition of cell viability incubated for 72 hrs by Cell Titer Glo assay; format: functional, cell-based; details: MOLM-13, 72 h
# [6] = biological target: Son of sevenless homolog 2 (Homo sapiens, UniProt Q07890); experiment: Inhibition of N-terminal His10-tagged wild-type recombinant human SOS2 catalytic domain (564 to 1043 residues) expressed in Escherichia coli assessed as reduction in KRAS G12C mutant activation preincubated for 10 mins with KRAS followed by SOS2 addition measured after 30 mins in presence of EDA-GTP-DY-647P1 by HTRF analysis
# NCI-H358 = experiment: Antiproliferative activity against human NCI-H358 cells assessed as inhibition of cell viability incubated for 72 hrs by Cell Titer Glo assay; format: functional, cell-based; details: NCI-H358, 72 h
# Summary of the method: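 NCI-H358 cells (KRAS G12C mutant) were sourced from ATCC.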
# [7] = biological target: GTPase KRas (Homo sapiens) (UniProt P01116); experiment: Stabilization of N-terminal His10-tagged wild-type recombinant human KRAS (1 to 169 residues) expressed in Escherichia coli assessed as change in melting temperature at 100 uM with heating from 25 to 85 degreeC by thermal shift assay
# [8] = biological target: T2, Guanine nucleotide exchange factor DBS (Homo sapiens, UniProt O15068); experiment: Inhibition of human DBS assessed as reduction in CDC42 activation preincubated for 1 min with CDC42 followed by DBS addition measured after 20 mins in presence of EDA-GTP-DY-647P1 by HTRF analysis
# T2 sequence (O15068 whole entry): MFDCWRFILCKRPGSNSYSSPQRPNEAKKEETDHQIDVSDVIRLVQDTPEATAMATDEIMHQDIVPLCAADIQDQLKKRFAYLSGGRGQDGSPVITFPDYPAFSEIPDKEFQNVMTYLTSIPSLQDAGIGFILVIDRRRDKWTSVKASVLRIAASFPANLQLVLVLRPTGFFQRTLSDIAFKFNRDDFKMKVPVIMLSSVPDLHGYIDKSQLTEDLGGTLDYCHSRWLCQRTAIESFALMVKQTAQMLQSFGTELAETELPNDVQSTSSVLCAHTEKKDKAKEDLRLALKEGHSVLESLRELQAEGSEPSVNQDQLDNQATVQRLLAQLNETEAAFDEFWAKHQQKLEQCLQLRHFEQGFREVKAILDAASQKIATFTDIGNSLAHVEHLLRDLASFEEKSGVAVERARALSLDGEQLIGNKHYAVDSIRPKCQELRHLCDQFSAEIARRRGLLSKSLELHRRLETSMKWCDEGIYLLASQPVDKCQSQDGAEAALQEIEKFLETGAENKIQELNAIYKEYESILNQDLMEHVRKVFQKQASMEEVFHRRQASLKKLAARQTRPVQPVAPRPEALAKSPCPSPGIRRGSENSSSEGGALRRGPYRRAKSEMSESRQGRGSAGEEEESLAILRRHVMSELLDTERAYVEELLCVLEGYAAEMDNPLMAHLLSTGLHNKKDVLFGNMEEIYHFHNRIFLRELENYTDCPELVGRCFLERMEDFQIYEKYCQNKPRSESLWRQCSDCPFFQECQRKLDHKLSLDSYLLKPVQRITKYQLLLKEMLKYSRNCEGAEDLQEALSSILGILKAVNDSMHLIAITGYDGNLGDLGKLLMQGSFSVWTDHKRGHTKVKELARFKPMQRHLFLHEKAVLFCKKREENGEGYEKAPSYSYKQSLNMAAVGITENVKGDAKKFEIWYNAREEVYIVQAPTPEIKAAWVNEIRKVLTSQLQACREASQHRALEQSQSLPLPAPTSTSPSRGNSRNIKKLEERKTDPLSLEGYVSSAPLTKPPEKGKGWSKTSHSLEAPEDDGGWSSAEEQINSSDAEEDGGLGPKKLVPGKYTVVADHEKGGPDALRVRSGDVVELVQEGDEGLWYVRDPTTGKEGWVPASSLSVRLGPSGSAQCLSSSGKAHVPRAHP
# [9] = test system: GTPase KRas (Homo sapiens), P01116 [G12C]; experiment: Stabilization of N-terminal GST-tagged recombinant human KRAS G12C mutant (1 to 169 residues) expressed in Escherichia coli assessed as change in melting temperature at 100 uM with heating from 25 to 85 degreeC by thermal shift assay
Structure (SMILES),IC50 (SOS1-KRAS) [nM],further results
COc1cc2nc(C)nc(NC(C)c3ccc(-c4ccccc4[C@@H](C)N)s3)c2cc1OC (stereo partly specified),200,
COc1cc2nc(C)nc(NC(C)c3ccc(-c4ccccc4S(=O)(=O)N(C)C)s3)c2cc1OC (stereo unspecified),2160,
COc1cc2nccc(N[C@H](C)c3cccc4ccccc34)c2cc1OC,2590,
COc1cc2nc(C)nc(NC(C)c3ccc(-c4ccccc4C(C)(C)N)s3)c2cc1OC (stereo unspecified),400,
COc1cc2nc(C)nc(NC(C)c3ccc(-c4ccccc4CN)s3)c2cc1OC (stereo unspecified),80,
O=C(CO)N1CCc2ccccc2C1,,Activity (Homo sapiens [1]): inactive; Activity (Homo sapiens [2]): inactive; Activity (Homo sapiens [3]): inactive
COc1cc2nc(N(C)C)nc(N[C@H](C)c3cccc4ccccc34)c2cc1OC,800,IC50 [4]: > 20 µM
COc1cc2nc(C)nc(N(C)[C@H](C)c3cccc(Br)c3)c2cc1OC,> 20000,IC50 [4]: > 20 µM
CCCCNCc1ccccc1-c1ccc(C(C)Nc2nc(C)nc3cc(OC)c(OC)cc23)s1 (stereo unspecified),98,
COc1cc2nc(C)nc(NC(C)c3ccc(-c4ccccc4CNCCO)s3)c2cc1OC (stereo unspecified),46,
COc1cc2nc(C)nc(NC(C)c3ccc(-c4ccccc4CCN)s3)c2cc1OC (stereo unspecified),51,
COCCNCc1ccccc1-c1ccc(C(C)Nc2nc(C)nc3cc(OC)c(OC)cc23)s1 (stereo unspecified),100,
COc1cc2nc(C)nc(NC(C)c3ccc(-c4ccccc4CNCc4ccccc4)s3)c2cc1OC (stereo unspecified),470,
COc1cc2nc(C)nc(NC(C)c3ccc(-c4ccccc4C(N)=O)s3)c2cc1OC (stereo unspecified),3210,
COc1cc2nc(C)nc(NC(C)c3ccc(-c4ccccc4[C@H](C)N)s3)c2cc1OC (stereo partly specified),230,
CCNCc1ccccc1-c1ccc(C(C)Nc2nc(C)nc3cc(OC)c(OC)cc23)s1 (stereo unspecified),55,
NCCCc1ccc(Cl)cc1,,Activity (Homo sapiens [1]): Active; Activity (Homo sapiens [2]): Active; Activity (Homo sapiens [3]): Active

Structure (SMILES),IC50 (SOS1-KRAS) [nM],further results
CNCc1ccccc1-c1csc([C@H](C)Nc2nc(C)nc3cc(OC)c(OC)cc23)c1 [BAY-294],,ΔTm [5]: 0.28 °C; IC50 (K562): 7.5 µM; IC50 (MOLM-13): 7.57 µM; IC50 [6]: > 20 µM; IC50 (NCI-H358): 3.39 µM; ΔTm [7]: -0.05 °C; IC50 [8]: > 20 µM; ΔTm [9]: -0.6 °C; IC50 [4]: > 20 µM
COc1cc2nc(C)nc(NC(C)c3ccc(-c4ccccc4CNCC(F)F)s3)c2cc1OC (stereo unspecified),780,
COc1cc2nc(C)nc(NC(C)c3ccc(-c4ccc(F)cc4CNC(C)=O)s3)c2cc1OC (stereo unspecified),590,
CCN(CC)Cc1ccccc1-c1ccc(C(C)Nc2nc(C)nc3cc(OC)c(OC)cc23)s1 (stereo unspecified),170,
COc1cc2nc(C)nc(NC(C)c3ccc(-c4ccccc4CN(C)C)s3)c2cc1OC (stereo unspecified),40,
COc1cc2nc(C)nc(NC(C)c3ccc(-c4ccccc4C#N)s3)c2cc1OC (stereo unspecified),590,
COc1cc2nc(C)nc(NC(C)c3ccc(-c4ccccc4CN4CCC4)s3)c2cc1OC (stereo unspecified),76,
COc1cc2nc(C)nc(NC(C)c3ccc(-c4ccccc4CN4CC(F)C4)s3)c2cc1OC (stereo unspecified),410,
COc1cc2nc(C)nc(N[C@H](C)c3cccc4ccccc34)c2cc1OC,,IC50 [4]: > 20 µM
CNCc1ccccc1-c1ccc(C(C)Nc2nc(C)nc3cc(OC)c(OC)cc23)s1 (stereo unspecified),41,
COc1cc2nc(C)nc(N[C@H](C)c3cccc(Br)c3)c2cc1OC,170,IC50 [4]: > 20 µM
COc1cc2nc(C)nc(NC(C)c3ccc(-c4ccccc4CO)s3)c2cc1OC (stereo unspecified),280,
COc1cc2nc(C)nc(NC(C)c3ccc(-c4ccccc4CN(C)CCO)s3)c2cc1OC (stereo unspecified),47,
COc1cc2ccnc(N[C@H](C)c3cccc4ccccc34)c2cc1OC,12200,IC50 [4]: > 20 µM
COc1cc2nc(C)nc(NC(C)c3ccc(-c4ccccc4S(C)(=O)=O)s3)c2cc1OC (stereo unspecified),1410,
COc1cc2nc(C)nc(NC(C)c3ccc(-c4ccccc4CNCC(F)(F)F)s3)c2cc1OC (stereo unspecified),3150,
COc1cc2nc(C(F)(F)F)nc(N[C@H](C)c3cccc4ccccc34)c2cc1OC,1450,IC50 [4]: > 20 µM

# Reference: ChEMBL document CHEMBL5678818, “Discovery of potent SOS1 inhibitors that block RAS activation via disruption of the RAS-SOS1 interaction” (Proc Natl Acad Sci U S A, 2019)
